Data set [1] relates to P388. Nature of the data set: Cytotoxicity against mouse P388 cells assessed as cell viability after 92 hrs by XTT assay. The class given is functional, cell-based. As to conditions: P388, 92 h. For orientation: Tetrazolium dyes change colour on reduction, which living cells bring about.
A short description of data set [2]: Induction of H+/Na+ exchange activity in pyranine-encapsulated large unilamellar vesicle of egg yolk phosphatidylcholine/cholesterol at 10 uM administered 60 secs measured for 10 mins by spectrofluorometric analysis. It is filed as physicochemical. As to conditions: 125 nM, in the assay text read “at 125 nM” for “at 10 uM”. In short, it runs like this:
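Liposomes of EYPC/cholesterol 2:1 carrying encapsulated pyranine, prepared in HEPES buffer with 200 mM NaCl. pH gradient: 6.5 inside, 7.5 outside. Peptides added at 60 s. H+/Na+ exchange followed as pH-dependent pyranine fluorescence increase, normalized to maximal exchange induced by Triton X-100.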

Data set [3] deals with P388. Nature of the data set: Induction of H+/Na+ exchange activity in BCECF-loaded mouse P388 cells assessed as change in intracellular pH at 125 nM measured for 1.5 hrs by spectrofluorometric analysis. The class given is functional, cell-based. In short, it runs like this:
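P388 mouse leukemia cells loaded with BCECF-AM, which intracellular esterases hydrolyse to trapped BCECF. Cells were suspended in pH 7.8 MOPS buffer with 130 mM NaCl to impose a Na+ gradient. Peptides added at 0 s at 125 nM; exposure 1.5 h. Fluorescence was converted to intracellular pH using a nigericin calibration curve.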

Broadly, the IC50 is the point on the concentration scale where inhibition reaches its midpoint.

Activity calls are given as the source filed them. The rule behind the calls is not given here. A value given as a limit tells only on which side of the number the result lay.

For `CC[C@H](C)[C@H](NC(=O)[C@@H](CC(=O)NC)NC(=O)CNC(=O)[C@H](NC(=O)[C@@H](NC(=O)[C@@H](CC(=O)NC)NC(=O)[C@@H](NC(=O)[C@@H](CC(=O)NC)NC(=O)CNC(=O)CNC(=O)[C@H](C)NC(=O)[C@H](NC(=O)[C@H](CCC(=O)NC)NC(=O)[C@@H](CC(=O)NC)NC(=O)[C@@H](NC(=O)CNC(=O)[C@H](C)NC(=O)CNC(=O)[C@@H](NC(=O)[C@@H](CC(=O)NC)NC(=O)[C@H](C)NC(=O)[C@H](NC(=O)[C@H](C)N)C(C)(C)C)C(C)(C)O)C(C)(C)C)C(C)(C)O)[C@@H](C)CC)C(C)(C)C)C(C)(C)O)C(=O)N[C@H](CC(=O)NC)C(=O)N[C@H](C(=O)N[C@H](CC(=O)NC)C(=O)N[C@@H](C)C(=O)N[C@H](CC(=O)NC)C(=O)N[C@H](C(=O)N[C@H](CO)C(=O)N[C@H](C(=O)N[C@H](CC(N)=O)C(=O)N[C@@H](Cc1cn(CCNS(=O)(=O)c2cccc3c(N(C)C)cccc23)nn1)C(=O)N[C@H](CC(N)=O)C(=O)N[C@@H](CCC(N)=O)C(=O)N[C@@H](C(=O)N[C@H](C(=O)O)[C@@H](C)O)[C@H](C)O)C(C)C)C(C)C)C(C)C`, the IC50 with P388 [1] came out at 3.7 nM. In data set [2], the Activity result is reported as “Not Active”. In addition, the outcome with P388 [3] was inactive.
Turning to `CC[C@H](C)[C@H](NC(=O)[C@@H](CC(=O)NC)NC(=O)CNC(=O)[C@H](NC(=O)[C@@H](NC(=O)[C@@H](CC(=O)NC)NC(=O)[C@@H](NC(=O)[C@@H](CC(=O)NC)NC(=O)CNC(=O)CNC(=O)[C@H](C)NC(=O)[C@H](NC(=O)[C@H](CCC(=O)NC)NC(=O)[C@H](N)CC(=O)NC)C(C)(C)O)[C@@H](C)CC)C(C)(C)C)C(C)(C)O)C(=O)N[C@H](CC(=O)NC)C(=O)N[C@H](C(=O)N[C@H](CC(=O)NC)C(=O)N[C@@H](C)C(=O)N[C@H](CC(=O)NC)C(=O)N[C@H](C(=O)N[C@H](CO)C(=O)N[C@H](C(=O)N[C@H](CC(N)=O)C(=O)N[C@@H](Cc1cn(CCNS(=O)(=O)c2cccc3c(N(C)C)cccc23)nn1)C(=O)N[C@H](CC(N)=O)C(=O)N[C@@H](CCC(N)=O)C(=O)N[C@@H](C(=O)N[C@H](C(=O)O)[C@@H](C)O)[C@H](C)O)C(C)C)C(C)C)C(C)C`, in the data set with P388 [1], the half-inhibitory concentration (IC50) is above 250 nM.
Same read-out and setting: the same measure for `CC[C@H](C)[C@H](NC(=O)[C@@H](CC(=O)NC)NC(=O)CNC(=O)[C@H](NC(=O)[C@@H](NC(=O)[C@@H](CC(=O)NC)NC(=O)[C@@H](NC(=O)[C@@H](CC(=O)NC)NC(=O)CNC(=O)CNC(=O)[C@H](C)NC(=O)[C@H](NC(=O)[C@H](CCC(=O)NC)NC(=O)[C@@H](CC(=O)NC)NC(=O)[C@@H](N)C(C)(C)C)C(C)(C)O)[C@@H](C)CC)C(C)(C)C)C(C)(C)O)C(=O)N[C@H](CC(=O)NC)C(=O)N[C@H](C(=O)N[C@H](CC(=O)NC)C(=O)N[C@@H](C)C(=O)N[C@H](CC(=O)NC)C(=O)N[C@H](C(=O)N[C@H](CO)C(=O)N[C@H](C(=O)N[C@H](CC(N)=O)C(=O)N[C@@H](Cc1cn(CCNS(=O)(=O)c2cccc3c(N(C)C)cccc23)nn1)C(=O)N[C@H](CC(N)=O)C(=O)N[C@@H](CCC(N)=O)C(=O)N[C@@H](C(=O)N[C@H](C(=O)O)[C@@H](C)O)[C@H](C)O)C(C)C)C(C)C)C(C)C`: 390 nM.

For the origin of these results see ChEMBL document CHEMBL2321750, “Structural permutation of potent cytotoxin, polytheonamide B: discovery of cytotoxic Peptide with altered activity” (ACS Med Chem Lett, 2013).
